Assay results reported in article PMC4687753 (Journal of the American Chemical Society, 2015).
“Also recorded” adds a separate entry of the source. *1 amine or outer side, *2 acyl side, *3 side chain or, on linkers, in order; H or OH if unused. Where a SMILES comes first, the peptide text is derived from it. Bridges are numbered along the chain shown (N, C = ends). Roman numbers before positions name the chains, in order. [ ]: non-standard residue; d: D form. X2 = O=C(O)CCC(=O)N1C[C@H](N[*:2])[C@@H](C(=O)[*:1])C1; X1 = O=C([C@H]1CCC[C@@H]1N[*:1])[*:2]; S5 = C=CCCC[C@](C)(N)C(=O)O

Key:
LIM-2405 = test: Cell killing assay; assay type: cell-based; conditions: LIM-2405 (colon), 10 μM, 24 hours, CellTiter-Glo, two independent experiments
How it was run: (§1)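 Human tumour lines grown in RPMI with 10% FBS. Seeded at 1.5×10³ cells/well, then washed with serum-free medium after 24 h. Exposed to 10 μM test compound or DMSO in serum-free medium for 2 h, then FBS added to 10% final, for 24 h total exposure. Viability read as CellTiter-Glo luminescence (intracellular ATP) relative to DMSO; mean ± SD of two independent experiments.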

U937 lymphoma cells = conditions: CellTiter-Glo; for effect of caspase inhibitor Q-VD-OPh on loss of U937 viability: 50 μM Q-VD-OPh, 2 hours; for cell viability relative to DMSO control: U937, 10 μM, 24 hours, two independent experiments; for U937 cell viability after 2 hours of treatment: titration, 2 hours serum-free, absence of caspase inhibitor
MEFs = test: Cell killing assay; assay type: cell-based, mouse; conditions: 10 μM, 24 hours, CellTiter-Glo, two independent experiments
How it was run: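 Mouse embryonic fibroblasts kept in DME KELSO medium with 10% FBS, 250 μM L-asparagine and 50 μM 2-mercaptoethanol. Given 10 μM test compound or DMSO for 24 h. Viability measured by CellTiter-Glo luminescence (intracellular ATP) relative to DMSO; mean ± SD of two independent experiments.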

proteinase K = proteinase K (Parengyodontium album, UniProt P06873); test: Protease susceptibility assay; conditions: same conditions as t1/2
SW480 = test: Cell killing assay; assay type: cell-based; conditions: SW480 (colon), 10 μM, 24 hours, CellTiter-Glo, two independent experiments
How it was run: as §1

A549 = test: Cell killing assay; assay type: cell-based; conditions: A549 (lung), 10 μM, 24 hours, CellTiter-Glo, two independent experiments
How it was run: as §1

MDA-MB-468 = test: Cell killing assay; assay type: cell-based; conditions: MDA-MB-468 (mammary), 10 μM, 24 hours, CellTiter-Glo, two independent experiments
MDA-MB-231 = test: Cell killing assay; assay type: cell-based; conditions: MDA-MB-231 (mammary), 10 μM, 24 hours, CellTiter-Glo, two independent experiments
Bcl-2 = Bcl-2 (Homo sapiens, UniProt P10415); test: SPR solution competition assay; assay type: binding
Mcl-1 = Mcl-1 (Homo sapiens, UniProt Q07820); test: SPR solution competition assay; assay type: binding
Bcl-xL = Bcl-xL (Homo sapiens, UniProt Q07817); test: SPR solution competition assay; assay type: binding
[1] = system: unpermeabilized U937 cells; test: Cytochrome c release assay, unpermeabilized cells; assay type: cell-based; conditions: unpermeabilized U937, 10 μM peptide, 3 hours at 37°C, western blot
[2] = system: bax−/−/bak−/− mouse embryonic fibroblasts (MEFs); test: Cytochrome c release assay, permeabilized cells; assay type: cell-based; conditions: digitonin-permeabilized bax−/−/bak−/− MEFs, 10 μM peptide, 1 hour, western blot
[3] = system: wild-type mouse embryonic fibroblasts (MEFs); test: Cytochrome c release assay, permeabilized cells; assay type: cell-based; conditions: digitonin-permeabilized wt MEFs, 10 μM peptide, 1 hour, western blot

Chain of proteinase K (P06873 106-384, species assumed): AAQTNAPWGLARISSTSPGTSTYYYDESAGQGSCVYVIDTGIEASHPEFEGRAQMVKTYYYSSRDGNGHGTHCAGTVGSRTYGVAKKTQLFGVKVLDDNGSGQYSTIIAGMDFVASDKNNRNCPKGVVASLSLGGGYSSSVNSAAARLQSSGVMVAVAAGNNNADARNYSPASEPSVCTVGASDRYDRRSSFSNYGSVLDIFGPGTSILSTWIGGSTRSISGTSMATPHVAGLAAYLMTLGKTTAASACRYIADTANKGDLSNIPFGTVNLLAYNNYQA
Chain of Mcl-1 (Q07820 171-327 limits assumed): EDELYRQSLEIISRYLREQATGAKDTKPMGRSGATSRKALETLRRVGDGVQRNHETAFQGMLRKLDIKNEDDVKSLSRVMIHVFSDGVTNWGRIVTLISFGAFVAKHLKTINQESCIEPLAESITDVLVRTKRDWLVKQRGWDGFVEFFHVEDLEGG
Chain of Bcl-2 (P10415 1-217 limits assumed): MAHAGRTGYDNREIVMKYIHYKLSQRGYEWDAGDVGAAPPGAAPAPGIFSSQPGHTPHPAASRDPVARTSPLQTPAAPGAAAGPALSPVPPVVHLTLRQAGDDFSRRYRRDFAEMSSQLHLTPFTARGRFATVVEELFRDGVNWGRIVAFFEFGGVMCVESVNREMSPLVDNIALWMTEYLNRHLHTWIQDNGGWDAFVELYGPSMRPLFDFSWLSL
Chain of Bcl-xL (Q07817 1-209 limits assumed, species assumed): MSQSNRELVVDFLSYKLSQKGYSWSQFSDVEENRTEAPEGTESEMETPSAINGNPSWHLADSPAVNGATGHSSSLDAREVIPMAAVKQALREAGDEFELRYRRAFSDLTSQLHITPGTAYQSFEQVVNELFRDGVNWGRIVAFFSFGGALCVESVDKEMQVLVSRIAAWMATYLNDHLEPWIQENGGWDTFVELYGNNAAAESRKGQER

Compound | cell viability relative to DMSO control (LIM-2405) | effect of caspase inhibitor Q-VD-OPh on loss of U937 viability (U937 lymphoma cells) | cell viability relative to DMSO control (U937 lymphoma cells) | U937 cell viability after 2 hours of treatment (U937 lymphoma cells) | cell viability relative to DMSO control (MEFs) | increase in half-life relative to α-Bim (proteinase K) | cell viability relative to DMSO control (SW480) | cell viability relative to DMSO control (A549) | cell viability relative to DMSO control (MDA-MB-468) | cell viability relative to DMSO control (MDA-MB-231) | IC50 (Bcl-2) [nM] | IC50 (Mcl-1) [nM] | IC50 (Bcl-xL) [nM] | location of cytochrome c after treatment of intact cells [1] | cytochrome c release from pellet fraction to soluble cytosolic fraction [2] | increase in half-life relative to the stapled peptide α-1 (proteinase K) [fold] | cytochrome c release from pellet fraction to soluble cytosolic fraction [3]
CC[C@H](C)[C@H](NC(C)=O)C(=O)N[C@@H](Cc1c[nH]c2ccccc12)C(=O)N[C@H](C(=O)N[C@@H](C)C(=O)N[C@@H](CCC(N)=O)C(=O)N[C@@H](CCC(=O)O)C(=O)N[C@@H](CC(C)C)C(=O)N[C@@H](CCCNC(=N)N)C(=O)N[C@@]1(C)CCC/C=C\CCC[C@@](C)(C(=O)N[C@@H](Cc2ccccc2)C(=O)N[C@@H](CC(N)=O)C(=O)N[C@@H](C)C(=O)N[C@@H](Cc2ccc(O)cc2)C(=O)N[C@@H](Cc2ccc(O)cc2)C(=O)N[C@@H](C)C(=O)N[C@@H](CCCNC(=N)N)C(=O)N[C@@H](CCCNC(=N)N)C(N)=O)NC(=O)[C@H](CC(=O)O)NC(=O)CNC(=O)[C@H]([C@@H](C)CC)NC1=O)[C@@H](C)CC [α-1, reference compound] | no significant cell death | attenuated by Q-VD-OPh | efficiently killing U937 lymphoma cells | significant reduction in cell viability | essentially no effect | ~ 6 fold | no significant cell death | no significant cell death | no significant cell death | no significant cell death | – | – | – | – | – | – | –
C=CCCC[C@](C)(NC(=O)[C@H](CC(=O)O)NC(=O)CNC(=O)[C@@H](NC(=O)[C@](C)(CCCC=C)NC(=O)[C@H](CCCNC(=N)N)NC(=O)[C@H](CC(C)C)NC(=O)[C@H](CCC(=O)O)NC(=O)[C@H](CCC(N)=O)NC(=O)[C@H](C)NC(=O)[C@@H](NC(=O)[C@H](Cc1c[nH]c2ccccc12)NC(=O)[C@@H](NC(C)=O)[C@@H](C)CC)[C@@H](C)CC)[C@@H](C)CC)C(=O)N[C@@H](Cc1ccccc1)C(=O)N[C@@H](CC(N)=O)C(=O)N[C@@H](C)C(=O)N[C@@H](Cc1ccc(O)cc1)C(=O)N[C@@H](Cc1ccc(O)cc1)C(=O)N[C@@H](C)C(=O)N[C@@H](CCCNC(=N)N)C(=O)N[C@@H](CCCNC(=N)N)C(N)=O [α-1-LIN] | – | – | – | – | – | – | – | – | – | – | 189 | 4 | 80 | – | – | – | –
CC[C@H](C)[C@H](NC(C)=O)C(=O)N[C@H]1CCC[C@@H]1C(=O)N[C@H](C(=O)N[C@@H](C)C(=O)N[C@@H](CCC(N)=O)C(=O)N[C@H]1CN(C(=O)CCC(=O)O)C[C@@H]1C(=O)N[C@@H](CC(C)C)C(=O)N[C@@H](CCCNC(=N)N)C(=O)N[C@@]1(C)CCC/C=C\CCC[C@@](C)(C(=O)N[C@@H](Cc2ccccc2)C(=O)N[C@@H](CC(N)=O)C(=O)N[C@H]2CCC[C@@H]2C(=O)N[C@@H](Cc2ccc(O)cc2)C(=O)N[C@@H](Cc2ccc(O)cc2)C(=O)N[C@@H](C)C(=O)N[C@@H](CCCNC(=N)N)C(=O)N[C@@H](CCCNC(=N)N)C(N)=O)NC(=O)[C@H](CC(=O)O)NC(=O)CNC(=O)[C@H]([C@@H](C)CC)NC1=O)[C@@H](C)CC [α/β-1] (I: LR[S5]IGD[S5]FN[X1]YYARR-NH2 / II: Ac-I[X1]IAQ; staple (Z) I:3-I:7; linker I:N-II:C via X2) | no significant cell death | attenuated by Q-VD-OPh | potently impacted U937 lymphoma cell viability | significant reduction in cell viability | essentially no effect | > 500 fold | no significant cell death | no significant cell death | no significant cell death | no significant cell death | – | – | – | most of the cytochrome c was present in the soluble fraction | but not in bax^−/−/bak^−/− MEFs | > 90 | able to induce cytochrome c release
CC[C@H](C)[C@H](NC(C)=O)C(=O)N[C@H]1CCC[C@@H]1C(=O)N[C@H](C(=O)N[C@@H](C)C(=O)N[C@@H](CCC(N)=O)C(=O)N[C@H]1CN(C(=O)CCC(=O)O)C[C@@H]1C(=O)N[C@@H](CC(C)C)C(=O)N[C@@H](CCCNC(=N)N)C(=O)N[C@H]1CCC[C@@H]1C(=O)N[C@H](C(=O)NCC(=O)N[C@@H](CC(=O)O)C(=O)N[C@H]1CCC[C@@H]1C(=O)N[C@@H](Cc1ccccc1)C(=O)N[C@@H](CC(N)=O)C(=O)N[C@H]1CCC[C@@H]1C(=O)N[C@@H](Cc1ccc(O)cc1)C(=O)N[C@@H](Cc1ccc(O)cc1)C(=O)N[C@@H](C)C(=O)N[C@@H](CCCNC(=N)N)C(=O)N[C@@H](CCCNC(=N)N)C(N)=O)[C@@H](C)CC)[C@@H](C)CC [α/β-2] (I: LR[X1]IGD[X1]FN[X1]YYARR-NH2 / II: Ac-I[X1]IAQ; linker I:N-II:C via X2) | – | – | – | – | – | – | – | – | – | – | – | – | – | cytochrome c exclusively in the pellet | but not in bax^−/−/bak^−/− MEFs | – | Slightly less cytochrome c release; also recorded: able to induce cytochrome c release
